Data set [1] concerns normal human lung fibroblasts (Wi-38). The data set is described as follows: MTT cytotoxicity assay on normal lung fibroblasts. The format is cell-based. Particulars: for IC50: read-out: Wi-38 IC50. For orientation: Tetrazolium assays rely on reduction of a dye to a coloured formazan, in cell work by metabolically active cells.
Another data set relates to human NSCLC A549 cells. Put plainly: MTT cytotoxicity assay on NSCLC cells. The data set is classed as cell-based. Particulars: for IC50: Mean ± SD, n = 3; for fold more potent than cisplatin: A549 IC50 relative to cisplatin; for SI (ratio of IC50 for healthy and cancer cells): Wi-38 IC50 / A549 IC50. In outline:
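Human A549 and Wi-38 fibroblasts (ATCC) grown in DMEM with 10% FBS at 37 °C, 5% CO2. Wi-38 seeded at 5 x10^3 cells/well and given 24 h to attach; A549 run by the same MTT method. […] MTT 5 mg/ml added for 3 h at 37 °C, formazan dissolved in DMSO, A570 read. IC50 derived; SI = Wi-38 IC50/A549 IC50. Mean ± SD, n = 3.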

The target in data set [2] is CaV3.2 (T-type) calcium channels (Homo sapiens, UniProt O95180). Put plainly: Whole cell patch-clamp T-type calcium channel block. The format is cell-based. The settings on record: HEK-tsA201, read-out: Block of CaV3.2 (T-type) currents, percentage of inhibition, 10 μM; HEK tsA-201 cells; n = 3. The method in brief: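 Human embryonic kidney tsA-201 (293T) cells transiently transfected to express CaV3.2 T-type channels, then recorded by whole-cell patch clamp. Each test compound applied at 10 µM and block of T-type calcium current measured.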
Sequence of CaV3.2 (T-type) calcium channels (O95180 whole entry): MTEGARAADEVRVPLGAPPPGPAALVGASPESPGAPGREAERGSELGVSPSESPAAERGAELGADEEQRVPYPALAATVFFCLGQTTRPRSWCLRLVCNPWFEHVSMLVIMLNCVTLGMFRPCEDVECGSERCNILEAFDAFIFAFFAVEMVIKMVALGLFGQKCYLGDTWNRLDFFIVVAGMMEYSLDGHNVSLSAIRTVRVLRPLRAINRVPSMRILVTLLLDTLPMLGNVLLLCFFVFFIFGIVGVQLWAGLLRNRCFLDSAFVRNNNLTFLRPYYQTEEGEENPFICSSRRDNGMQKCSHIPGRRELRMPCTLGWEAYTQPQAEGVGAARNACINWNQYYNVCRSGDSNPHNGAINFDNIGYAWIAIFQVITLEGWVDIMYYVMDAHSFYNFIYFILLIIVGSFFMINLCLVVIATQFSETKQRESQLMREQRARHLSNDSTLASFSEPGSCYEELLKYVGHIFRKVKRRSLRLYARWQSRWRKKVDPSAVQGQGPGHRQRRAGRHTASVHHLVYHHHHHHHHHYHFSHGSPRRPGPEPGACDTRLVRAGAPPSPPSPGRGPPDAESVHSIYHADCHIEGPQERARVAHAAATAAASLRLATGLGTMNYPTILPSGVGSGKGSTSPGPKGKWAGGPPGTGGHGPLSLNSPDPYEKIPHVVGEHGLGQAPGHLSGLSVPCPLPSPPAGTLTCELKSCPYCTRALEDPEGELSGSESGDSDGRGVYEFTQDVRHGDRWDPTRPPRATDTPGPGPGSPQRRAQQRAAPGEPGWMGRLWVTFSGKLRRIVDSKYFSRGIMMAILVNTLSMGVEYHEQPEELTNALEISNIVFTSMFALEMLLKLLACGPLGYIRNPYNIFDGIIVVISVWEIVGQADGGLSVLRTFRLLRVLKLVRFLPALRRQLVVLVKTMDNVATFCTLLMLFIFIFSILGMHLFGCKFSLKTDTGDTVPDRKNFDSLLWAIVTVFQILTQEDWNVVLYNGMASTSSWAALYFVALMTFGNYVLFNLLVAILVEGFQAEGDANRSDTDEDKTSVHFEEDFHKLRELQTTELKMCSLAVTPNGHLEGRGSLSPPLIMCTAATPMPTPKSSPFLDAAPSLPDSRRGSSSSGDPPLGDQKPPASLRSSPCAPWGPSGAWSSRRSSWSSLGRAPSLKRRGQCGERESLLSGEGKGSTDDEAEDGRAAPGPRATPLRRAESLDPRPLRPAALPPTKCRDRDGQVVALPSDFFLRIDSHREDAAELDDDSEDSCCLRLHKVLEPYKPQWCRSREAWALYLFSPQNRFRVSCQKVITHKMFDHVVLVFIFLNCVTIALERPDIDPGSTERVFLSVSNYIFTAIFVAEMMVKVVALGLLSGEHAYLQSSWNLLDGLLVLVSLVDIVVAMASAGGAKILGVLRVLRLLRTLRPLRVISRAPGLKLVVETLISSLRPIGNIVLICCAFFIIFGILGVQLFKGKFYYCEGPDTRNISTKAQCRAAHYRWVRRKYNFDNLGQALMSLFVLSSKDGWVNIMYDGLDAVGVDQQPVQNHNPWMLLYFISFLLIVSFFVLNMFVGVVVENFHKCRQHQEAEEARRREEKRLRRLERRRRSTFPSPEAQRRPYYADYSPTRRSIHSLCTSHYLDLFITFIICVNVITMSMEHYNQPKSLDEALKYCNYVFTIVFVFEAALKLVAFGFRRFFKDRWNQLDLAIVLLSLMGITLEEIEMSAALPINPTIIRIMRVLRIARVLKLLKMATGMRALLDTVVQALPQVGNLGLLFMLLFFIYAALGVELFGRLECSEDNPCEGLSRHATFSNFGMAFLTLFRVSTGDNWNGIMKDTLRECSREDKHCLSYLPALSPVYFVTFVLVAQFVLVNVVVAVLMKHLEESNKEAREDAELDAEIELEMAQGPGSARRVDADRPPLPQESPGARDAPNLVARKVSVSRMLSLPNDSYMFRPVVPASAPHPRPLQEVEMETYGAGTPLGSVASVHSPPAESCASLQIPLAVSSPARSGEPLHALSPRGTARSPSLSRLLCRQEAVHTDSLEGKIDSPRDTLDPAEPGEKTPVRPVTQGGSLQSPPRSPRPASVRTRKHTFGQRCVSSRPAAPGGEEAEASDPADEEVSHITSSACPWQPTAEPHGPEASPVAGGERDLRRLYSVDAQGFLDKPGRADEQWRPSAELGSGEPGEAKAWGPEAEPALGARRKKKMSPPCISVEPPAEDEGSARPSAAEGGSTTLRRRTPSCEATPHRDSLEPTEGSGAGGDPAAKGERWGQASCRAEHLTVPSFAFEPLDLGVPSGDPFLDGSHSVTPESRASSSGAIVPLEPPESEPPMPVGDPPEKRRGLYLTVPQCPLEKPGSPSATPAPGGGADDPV
In general terms: Patch clamp records ionic current or voltage across a cell membrane.

The subject of another data set is A549 cells. The data set is described as follows: Combination studies with cisplatin. The format is cell-based, human.
A further data set concerns the target MMP-9 (Homo sapiens, UniProt P14780). Put plainly: In vitro MMP-9 inhibition assay. The data set is classed as biochemical. In outline: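 Commercial MMP-9 inhibitor assay kit, run per the manufacturer's instructions. Test compounds were assayed at 0.5 µM alongside the broad-spectrum hydroxamate MMP inhibitor NNGH as reference. For selectivity, MMP-2 inhibition was measured with a colorimetric MMP-2 inhibitor screening kit at the same 0.5 µM, also per the manufacturer's instructions.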

A short description of data set [3]: DPPH radical scavenging assay. The settings on record: n = 3; for DPPH radical scavenging %: 12 h, dark. In outline:
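Test compound dissolved in 1:1 water:DMSO (v/v), then mixed with an equal volume of 0.6 mM DPPH in absolute ethanol, giving final 500, 250, 125, 100, 62.5 and 31.25 µg/mL. Kept 12 h at room temperature in complete darkness. Absorbance read at 517 nm. Inhibition % taken from control (A0) versus compound (A1) absorbance, IC50 then calculated. Mean ± SD, n = 3.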
(In general: The DPPH test is a chemical assay of radical scavenging.)

Where [4] appears, read: Homo sapiens, A549, 72 h, read-out: A549 IC50, MTT, 72 h.

Several values for one entry are separate records, joined by “and”; a condition that tells them apart may be missing. Equal values may be shown once. Read-outs that look alike come from different tables or passages of the source.

What is called IC50 is the concentration needed to halve the response being measured. The inhibition is how much of the control response was suppressed.

Sequence of MMP-9 (P14780 94-707): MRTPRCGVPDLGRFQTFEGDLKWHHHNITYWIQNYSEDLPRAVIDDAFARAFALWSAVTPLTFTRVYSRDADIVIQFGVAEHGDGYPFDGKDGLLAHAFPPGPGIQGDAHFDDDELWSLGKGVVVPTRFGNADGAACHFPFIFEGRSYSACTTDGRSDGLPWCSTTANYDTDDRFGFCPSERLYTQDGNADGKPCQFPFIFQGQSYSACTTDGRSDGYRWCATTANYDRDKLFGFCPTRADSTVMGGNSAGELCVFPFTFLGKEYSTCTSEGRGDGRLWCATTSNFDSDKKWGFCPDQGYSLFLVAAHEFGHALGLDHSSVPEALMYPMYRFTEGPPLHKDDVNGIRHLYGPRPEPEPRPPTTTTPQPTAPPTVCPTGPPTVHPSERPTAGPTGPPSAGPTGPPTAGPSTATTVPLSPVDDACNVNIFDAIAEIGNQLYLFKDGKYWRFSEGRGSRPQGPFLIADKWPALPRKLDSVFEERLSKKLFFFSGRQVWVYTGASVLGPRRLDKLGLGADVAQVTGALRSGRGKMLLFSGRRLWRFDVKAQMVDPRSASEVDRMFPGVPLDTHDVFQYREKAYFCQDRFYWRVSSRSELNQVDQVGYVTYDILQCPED

As to `N.N.[Cl][Pt][Cl]` [Cisplatin, reference compound], the half-maximal inhibitory concentration (IC50) came out at 1330 ± 82 nM in data set [1] (MTT, 72 h, Mean ± SD, n = 3) and 586 ± 30 nM in the data set with human NSCLC A549 cells (read-out: A549 IC50, MTT, 72 h).

For `[N-]=[N+]=NCC(=O)Nc1nc(-c2ccccc2)cs1` [Compound 3, 2-Azido-N-(4-phenylthiazol-2-yl)acetamide], the IC50 in data set [1] (Homo sapiens, WI-38, 72 h) turned out to be 1728 ± 3 nM; in the data set with human NSCLC A549 cells (setting [4]), 74.4 nM; in the data set with human NSCLC A549 cells (read-out: A549 IC50, MTT, 72 h) it was 74 ± 4 nM. Besides, the “Wi-38 EC100 (effective safe concentration at 100% cell viability)” value in data set [1] (MTT, 72 h, Mean ± SD, n = 3) was 429 nM and 429 ± 32 nM. Further, in the data set with human NSCLC A549 cells, the “fold more potent than cisplatin” value is recorded as around 8 fold.

Regarding `O=C(Cn1cc(CO)nn1)Nc1nc(-c2ccccc2)cs1` [Compound 4, 2-[4-(Hydroxymethyl)-1H-1,2,3-triazol-1-yl]-N-(4-phenylthiazol-2-yl)acetamide], the inhibition at 10 µM in data set [2] is around 60%. Also, the IC50 worked out at 249 ± 2 nM in data set [1] (Homo sapiens, WI-38, 72 h) and 268 ± 2 nM with human NSCLC A549 cells (setting [4]). Besides, the “Wi-38 EC100 (effective safe concentration at 100% cell viability)” value in data set [1] (MTT, 72 h, Mean ± SD, n = 3) was 58 ± 4 nM.

Take `O=Cc1cn(CC(=O)Nc2nc(-c3ccccc3)cs2)nn1` [Compound 5, 2–(4-Formyl-1H-1,2,3-triazol-1-yl)-N-(4-phenylthiazol-2-yl)acetamide]: the inhibition at 10 µM in data set [2] was 20%. Moreover, the IC50 in data set [1] (Homo sapiens, WI-38, 72 h) came out at 243 ± 14 nM; with human NSCLC A549 cells (setting [4]) it was 112 nM. Further, the “Wi-38 EC100 (effective safe concentration at 100% cell viability)” value in data set [1] (MTT, 72 h, Mean ± SD, n = 3) came out at 78 ± 4 nM.

For `CC(=O)C=Cc1cn(CC(=O)Nc2nc(-c3ccccc3)cs2)nn1` [Compound 6a, 2-[4–(3-Oxobut-1-en-1-yl)-1H-1,2,3-triazol-1-yl]-N-(4-phenylthiazol-2-yl)acetamide], the IC50 worked out at 1920 ± 212 nM in data set [1] (Homo sapiens, WI-38, 72 h) and 82 ± 5 nM in the data set on human NSCLC A549 cells (setting [4]). In addition, the “Wi-38 EC100 (effective safe concentration at 100% cell viability)” value in data set [1] (MTT, 72 h, Mean ± SD, n = 3) was 460 nM and 460 ± 110 nM.

`O=C(Cn1cc(C=CC(=O)c2ccc(F)cc2)nn1)Nc1nc(-c2ccccc2)cs1` [Compound 6d, 2-{4-[3–(4-Fluorophenyl)-3-oxoprop-1-en-1-yl]-1H-1,2,3-triazol-1-yl}-N-(4-phenylthiazol-2-yl)acetamide]: in data set [2], the inhibition at 10 µM was around 60%. In addition, the “lowering of combination IC50 compared to cisplatin as single agent” value in the data set with A549 cells (6d combined with cisplatin) was > 72.3% and > 72.32%. Also, the “dose reduction index (DRI) for cisplatin” value in the data set with A549 cells (6d with cisplatin at IC50 doses) was 6.89 folds. The “combination index (CI)” value in the data set with A549 cells (6d with cisplatin, CI < 1 synergistic) is 0.69 ± 0.05 and 0.69. In addition, the IC50 worked out at 90 ± 10 nM at MMP-9; 255 ± 3 nM in data set [1] (Homo sapiens, WI-38, 72 h); 21 ± 1 nM in the data set on human NSCLC A549 cells (setting [4]). In addition, the “selectivity to MMP-9 over MMP-2 (SI)” value on MMP-9 (MMP-9 over MMP-2, 0.5 μM) turned out to be 2.4. Also, at MMP-9 (read-out: MMP-9 % Inhibition (0.5 μM)), the inhibition at 0.5 µM came to 96.2 ± 0.6%. Also, the “fold more active than NNGH (MMP-9 IC50)” value on MMP-9 (relative to NNGH) is recorded as around 4 fold. Further, the “Wi-38 EC100 (effective safe concentration at 100% cell viability)” value in data set [1] (MTT, 72 h, Mean ± SD, n = 3) amounted to 138 ± 9 nM. Further, the “DPPH radical scavenging %” value in data set [3] (250 µg/mL) was 70.9 ± 6.6%; in data set [3] (500 µg/mL), 85.4 ± 7.9%. For the same molecule, in data set [3] (Mean ± SD), the “DPPH radical scavenging IC50” value came out at 146.9 ± 22.54 µg/mL. In addition, in the data set with human NSCLC A549 cells, the “fold more potent than cisplatin” value came to 27 fold.

For the molecule `Cc1ccc(C2=NNC(c3cn(CC(=O)Nc4nc(-c5ccccc5)cs4)nn3)C2)cc1` (stereo not shown) [Compound 7c, 2-{4-[3-(p-tolyl)-4,5-dihydro-1H-pyrazol-5-yl]-1H-1,2,3-triazol-1-yl}-N-(4-phenylthiazol-2-yl)acetamide], the IC50 in data set [1] (Homo sapiens, WI-38, 72 h) amounted to 230 ± 5 nM; in the data set on human NSCLC A549 cells (setting [4]) it was 200 ± 6 nM. In addition, the “Wi-38 EC100 (effective safe concentration at 100% cell viability)” value in data set [1] (MTT, 72 h, Mean ± SD, n = 3) is reported as 51 ± 7 nM. Moreover, the “SI (ratio of IC50 for healthy and cancer cells)” value with human NSCLC A549 cells is reported as 1.15.

As to `O=C(Cn1cc(C2CC(c3ccc(F)cc3)=NN2)nn1)Nc1nc(-c2ccccc2)cs1` (stereo not shown) [Compound 7d, 2-{4-[3–(4-Fluorophenyl)-4,5-dihydro-1H-pyrazol-5-yl]-1H-1,2,3-triazol-1-yl}-N-(4-phenylthiazol-2-yl)acetamide], the IC50 in data set [1] (Homo sapiens, WI-38, 72 h) stood at 1300 ± 31 nM; in the data set on human NSCLC A549 cells (setting [4]), 425 ± 17 nM. In addition, in data set [1] (MTT, 72 h, Mean ± SD, n = 3), the “Wi-38 EC100 (effective safe concentration at 100% cell viability)” value was found to be 108 ± 15 nM. The “SI (ratio of IC50 for healthy and cancer cells)” value in the data set with human NSCLC A549 cells was 3.05.

For the molecule `O=C(C=Cc1cn(CC(=O)Nc2nc(-c3ccccc3)cs2)nn1)C=Cc1cn(CC(=O)Nc2nc(-c3ccccc3)cs2)nn1` [Compound 8, 2,2’-[(3-Oxopenta-1,4-diene-1,5-diyl)bis(1H-1,2,3-triazole-4,1-diyl)]bis(N-(4-phenylthiazol-2-yl)acetamide)], the IC50 in data set [1] (Homo sapiens, WI-38, 72 h) worked out at 108 ± 3 nM; with human NSCLC A549 cells (setting [4]), 116 ± 1 nM. Further, the “Wi-38 EC100 (effective safe concentration at 100% cell viability)” value in data set [1] (MTT, 72 h, Mean ± SD, n = 3) amounted to 38 ± 2 nM.

As for `COc1ccc(S(=O)(=O)N(CC(=O)NO)CC(C)C)cc1` [NNGH, reference compound], the “MMP-9 % Inhibition (0.5 μM)” value on MMP-9 (0.5 μM, Mean ± SD, n = 2) amounted to 56.8 ± 0.8%. Moreover, at MMP-9 (read-out: MMP-9 IC50, Mean ± SD, n = 2), the IC50 was found to be 350 ± 10 nM.

The values above are taken from publication PMC11328607 (Journal of Enzyme Inhibition and Medicinal Chemistry, 2024).
